# Source: PubChem BioAssay (several laboratories)
# In the library only some 3.8% were active in any assay of this set; here they are far more common.
# Beta2AR agonist: human beta-2 adrenergic receptor agonism by FAP; P07550; Am2.2-beta2AR cells, FAP receptor internalization, flow cytometry; response, % (no concentration beside the values); hit rate 0.43% among 340,000;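 active means response above a set limit, near 3 SD of response in nonfluorescent compounds, cut at about 42% in these data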
# Target sequence (P07550 whole entry, looked up): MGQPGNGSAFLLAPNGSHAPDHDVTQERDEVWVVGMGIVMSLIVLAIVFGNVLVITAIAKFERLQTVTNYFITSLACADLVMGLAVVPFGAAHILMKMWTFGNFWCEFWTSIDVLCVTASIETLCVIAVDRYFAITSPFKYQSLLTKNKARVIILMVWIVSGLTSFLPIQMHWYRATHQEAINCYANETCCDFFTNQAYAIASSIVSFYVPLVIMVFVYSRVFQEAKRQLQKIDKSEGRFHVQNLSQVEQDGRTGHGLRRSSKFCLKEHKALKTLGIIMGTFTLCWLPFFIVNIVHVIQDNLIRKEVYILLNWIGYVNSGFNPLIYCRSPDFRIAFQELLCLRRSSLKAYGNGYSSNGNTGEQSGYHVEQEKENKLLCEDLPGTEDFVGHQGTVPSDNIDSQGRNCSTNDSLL
# T cell modulator: T cell immune modulation candidate; 2C CD8+ T cell-vesicle binding, flow cytometry; stronger effect = lower value; response (vesicle binding), % at 7 µM; hit rate 0.068% among 330,000;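 active means response, share of CD8 T cells binding vesicles, and their 90th percentile fluorescence all below set limits, cut at about 80% in these data, passing the limit was not always enough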;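 further: values below 100% mean blocked vesicle binding to the CD8+ T cells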
#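 Assay system: 2C TCR transgenic mouse naive CD8+ T cells, MACS-purified | Read-out: CD8+ gate FL2 mean fluorescence as % of same-row positive control | Signal: High-throughput flow cytometry with anti-B7-1 and anti-CD8 staining | Timing: Binding step 1.5 h, 37 °C, antibody labelling 20 min, ice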
# V-ATPase pHluor: yeast V-ATPase proton transport regulation by pHLuorin; hit rate 0.37% among 350,000; response, % at 10 µM; S. cerevisiae, pHLuorin cytosolic pH fluorescence; AID 504577; in the data active means response mostly above about 7.3%, no sharp cut-off; inactive means mostly below about 5.4%; further: actives read high
# Exocytosis inh: blocks lytic granule exocytosis; TALL-104 LAMP-1 surface exposure, flow cytometry; cells stimulated with thapsigargin and PMA; inhibition, % at 10 µM; hit rate 0.66% among 360,000;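 active means inhibition above about 55%, limit read from the data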
# rCAG binder: r(CAG) repeat RNA binding. TO-PRO-1 dye displacement fluorescence. inhibition, % at 3 µM. hit rate 1.3% among 370,000. AID 651821;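 active means inhibition above the plate cutoff, the mean of all test compounds on that plate plus 3 SD, cut at about 35% in these data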;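 further: higher means more dye released from RNA so lower well fluorescence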
# MPTP block: blocks calcium-induced mitochondrial swelling. isolated mouse mitochondria, Ca2+ swelling absorbance, 30 min. inhibition, % at 10 µM. hit rate 1.4% among 360,000. AID 602449;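 active means inhibition of 50% or more, scaled per plate between neutral and stimulator controls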
# MPTP counter: membrane potential counter-screen of mitochondrial pore inhibitors | shares compounds with MPTP block | isolated mitochondria, Rhodamine 123 fluorescence | inhibition, % at 10 µM | hit rate 78% among 5,000; in the data active means inhibition above about 22%
# MPTP swell DR: MPTP inhibition, dose response swelling confirmation. shares compounds with MPTP block. isolated mitochondria swelling, absorbance. IC50, µM. hit rate 58% among 780. AID 651561; in the data active means IC50 below about 20 µM
# MPTP counter DR: active in counter-screen for permeability transition pore inhibitors. AID 651564. isolated mitochondria counterscreen, fluorescence read-out. shares compounds with MPTP block. IC50, µM. hit rate 49% among 780; in the data active means IC50 below about 80 µM
# Hits are given with their value; – = inactive; · = no result given; ! = a repeat was not active.
SMILES,Beta2AR agonist,T cell modulator,V-ATPase pHluor,Exocytosis inh,rCAG binder,MPTP block,MPTP counter,others
O=Cc1ccc(OCC(=O)NCC2CCCO2)cc1 (configuration not stated),–,–,–,–,–,64,–,MPTP swell DR=–;MPTP counter DR=–
CNC(=S)N/N=C/c1cccc(OCc2ccccc2F)c1,–,–,–,–,–,70,28,
Oc1ccccc1/C=N/NC(=S)NC1CC2CCC1C2 (configuration not stated),–,–,–,–,–,54,67,
CC1(C)CC(=O)C=C(c2ccccc2-c2ccc3c(c2)OCO3)C1=O,·,·,·,·,–,·,·,
CN(C(=O)c1ccc(NC(=O)Cc2ccc(NC(=O)C3CCN(C(=O)C4CCCC4)CC3)cc2)cc1)C1CC1,–,–,–,–,–,–,·,
CC(=O)Nc1ccc(NC(=O)C(C)OC(=O)c2ccccc2NS(=O)(=O)c2cccs2)cc1 (configuration not stated),–,–,–,–,–,–,·,
COc1ccc(-[n+]2c(C)cc(/C=C3\Sc4ccccc4N3C)cc2C)cc1,·,–,–,60.9,–,94.6,96.7,
N#C/C(=N\Nc1ccc(Cl)cc1)C(=N)N1CCCCC1,–,–,–,–,–,–,·,
Cn1c(=O)c(C(=O)Nc2ncccc2O)c(O)c2ccccc21,–,–,–,–,–,74,–,MPTP swell DR=–;MPTP counter DR=–
CCOC(=O)C1=NOC(C(C)=O)(C(=O)Nc2cc(C)cc(C)c2)C1 (configuration not stated),·,·,·,·,–,·,·,
CSc1cccc(NC(C)=O)c1,–,–,–,–,–,–,·,
COc1ccc2nc(C)cc(SCC(=O)N/N=C/c3cccc4ccccc34)c2c1,–,–,–,–,–,128,–,MPTP swell DR=–;MPTP counter DR=–
O=C(Nc1ccc(Oc2ncnc3cc(Cl)ccc23)nc1)Nc1cccc(C(F)(F)F)c1,–,–,–,–,–,90,25,
COc1ccc(-c2cn3c(C)c(C(=O)Nc4ccncc4)sc3n2)cc1,–,–,–,–,–,–,·,
Cc1cc(C)c2oc(C(=O)Nc3ccc(S(=O)(=O)N4CCC(C)CC4)cc3)cc(=O)c2c1,–,–,–,–,–,60,–,MPTP swell DR=–;MPTP counter DR=–
CCOC(=O)c1c(C)n(C)c2cc(Br)c(O)c(O)c12,–,–,–,–,–,–,·,
COC(=O)C1CCCN(C(=O)C2CCN(S(=O)(=O)c3cccs3)CC2)C1 (configuration not stated),·,·,·,·,–,·,·,
CC(C)C(=O)Nc1ccc(Sc2ccc(F)cc2)cc1,–,–,–,–,–,52,37,
Cc1cccc(OC[C@@H](O)CN2CCC(C(O)(c3ccccc3)c3ccccc3)CC2)c1,·,·,·,·,–,·,·,
Nn1c(SCC(=O)Nc2nccs2)nnc1-c1cc(-c2ccc(F)cc2)n[nH]1,·,·,·,·,–,·,·,
O=[N+]([O-])c1cc(C(F)(F)F)ccc1NCCCCNS(=O)(=O)c1ccc2ccccc2c1,–,–,–,–,–,91,79,
CCOc1ccc(-c2nnn(CC(=O)Nc3cccc(OC)c3)n2)cc1OCC,–,–,–,–,–,–,·,
C/C(=C/c1nc(N)n(Cc2ccccc2)c1Cc1ccccc1)Cn1[nH]c(=O)n(-c2ccccc2)c1=O,·,·,·,·,–,·,·,
N#CCc1ccc(NC(=O)Nc2cccc(Cl)c2)cc1,–,–,–,–,–,89.7,106.9,
Cc1nc(C)c(C(=O)NNS(=O)(=O)c2ccc3ccccc3c2)s1,–,–,–,–,–,88.9,62.3,
SMILES,Beta2AR agonist,T cell modulator,V-ATPase pHluor,Exocytosis inh,rCAG binder,MPTP block,MPTP counter,others
CC(C)(C)c1ccc(S(=O)(=O)N2CCC(O)(c3ccc(Cl)cc3)CC2)cc1,–,–,–,–,–,84,92,
COc1cccc(-c2ccc(CC[C@H]3O[C@H]4CC[C@H](CO)O[C@H]4C[C@H]3NS(C)(=O)=O)cc2)c1,·,·,·,·,–,·,·,
O=C(O)C1CCCCC1C(=O)N1CC=C(c2ccccc2)CC1 (configuration not stated),–,–,–,–,–,73.9,–,MPTP swell DR=–;MPTP counter DR=–
COC(=O)c1ccc(CN(c2ccccn2)S(=O)(=O)c2ccccc2)cc1,–,–,–,–,–,–,·,
CN(Cc1ccc(OC(F)F)cc1)C(=O)c1cccc(S(=O)(=O)N2CCN(Cc3ccccc3)CC2)c1,–,·,–,–,–,58,99,
O=C(COc1ccc2ccccc2c1)Nc1cccc(C(=O)Nc2ccccc2C(=O)O)c1,–,–,–,–,82.8,79.0,57.0,
COc1cccc2c1-c1c(C(=O)O)cccc1C2=O,–,–,–,–,–,–,·,
COc1ccc(CCNC(=O)C2CCCN(Cc3nc(-c4ccccc4C)oc3C)C2)cc1OC (configuration not stated),–,–,–,–,–,59,–,MPTP swell DR=18;MPTP counter DR=35
CCN1CCN(C(=O)C2COc3ccccc3O2)CC1 (configuration not stated),–,–,–,–,–,–,·,
CC(C)(C)CC(C)(C)c1ccc(O)c(Cc2ccc(Cl)cc2Cl)c1,–,·,–,–,–,95,–,MPTP swell DR=–;MPTP counter DR=6.4
O=C(OCc1cn(Cc2ccc(Cl)cc2)nn1)N1CCOCC1,·,·,·,·,–,·,·,
COCCNc1nc2nonc2nc1NC(C)c1ccccc1Cl (configuration not stated),–,–,–,–,–,74.6,96.5,
Cc1ccc(S(=O)(=O)N2[C@@H](c3cccc(Cl)c3)C(C(=O)O)=CC[C@H]2c2cccc(Cl)c2)cc1,–,–,–,–,–,–,·,
CC(C)(C)N/N=C/c1cc(Cl)cc([N+](=O)[O-])c1O,–,–,–,–,–,92.6,53.9,
O=C(NCCN1CCN(Cc2ccccc2)CC1)Nc1cc(Cl)cc(Cl)c1,–,–,–,–,–,85.1,95.8,
COc1cccc(-c2cccc3c4c([nH]c23)[C@@H]2C[C@H]3[C@@H](C(=O)N2CC4)[C@H](C)ON3C)c1,·,·,·,·,–,·,·,
CCN1CCN(CCNC(=O)c2ccc3nc(-c4cccc(C)c4)c(-c4cccc(C)c4)nc3c2)CC1,–,–,–,–,–,96,–,
CC(C)(C)OC(=O)C[C@@H]1C/C=C\C[C@@H](CC(=O)N(CCO)Cc2ccccc2)C(=O)NC[C@@H](c2ccccc2)OC1=O,–,–,–,–,–,–,·,
CCCCOc1ccc(C(=O)Nc2ccncc2)cc1,–,–,–,–,–,101.5,110.7,
CCc1ccc(S(=O)(=O)c2nnn3c2nc(NCCNC(C)=O)c2ccccc23)cc1,–,–,–,–,–,65,43,
CCCn1c(/C=N/Nc2nc3ccccc3[nH]2)nc2ccccc21,–,·,–,–,–,90,81,
Cc1cccc(CC(Cc2nc3ccccc3[nH]2)c2nc3ccccc3[nH]2)c1 (configuration not stated),–,–,–,–,–,88.8,109.8,
O=C(Nc1cccc([N+](=O)[O-])c1)OCc1ccc2c(c1)OCO2,·,·,·,·,–,·,·,
Cc1nn(CC(=O)Nc2sc3c(c2C#N)CCC(C(C)(C)C)C3)c(C)c1[N+](=O)[O-] (configuration not stated),–,–,–,–,–,81,32,
